From ChEMBL document CHEMBL1134544, “Novel selective PDE4 inhibitors. 1. Synthesis, structure-activity relationships, and molecular modeling of 4-(3,4-dimethoxyphenyl)-2H-phthalazin-1-ones and analogues” (J Med Chem, 2001)

Legend:
[1] = biological target: Phosphodiesterase 4 (Homo sapiens, UniProt P27815+Q08499+Q07343+Q08493); assay: Inhibition of PDE4 in the cytosol of human neutrophils; type: protein assay
Method in brief: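 Cytosol of human polymorphonuclear leukocytes from leukocyte concentrates, with motapizone 1 µM to suppress platelet PDE3. [3H]cAMP hydrolysis (0.5 µM cAMP, Tris-HCl pH 7.4, 5 mM MgCl2), 5 min preincubation plus 15 min at 37 °C. Snake venom nucleotidase step, ion-exchange separation, scintillation counting.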

[2] = biological target: Phosphodiesterase 3 (Homo sapiens, UniProt Q14432+Q13370); assay: Inhibition of PDE3 in homogenates of human blood platelets
Method in brief: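 PDE3 from human blood platelet homogenates. Radiometric assay: 50 mM Tris-HCl pH 7.4, 5 mM MgCl2, 0.5 µM cAMP plus [3H]cAMP; 5 min preincubation then 15 min at 37 °C; HCl stop, Crotalus atrox 5'-nucleotidase, QAE Sephadex separation, blank-corrected counts. Inhibitors at 0.5% DMSO final; IC50 by nonlinear regression; two independent determinations in triplicate.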

Compound	Log IC50 [1]	Log IC50 [2]
COc1ccc(C2=NN(c3ccccc3)C(=O)[C@@H]3CC=CC[C@H]23)cc1OC	-7.9	–
COc1ccc(C2=NNC(=O)CC2)cc1OC	-5.9	-5.6
COc1ccc(C2=NN(c3ccccc3)C(=O)[C@@H]3CCCC[C@H]23)cc1OC	-7.6	–
COc1ccc(C2=NN(Cc3ccccc3)C(=O)CC2)cc1OC	-7.1	-5.3
COc1ccc(-c2nnc(O)c3c2CCCC3)cc1OC	-5.2	–
COc1ccc(C2=NN(c3ccccc3)C(=O)C(C)C2)cc1OC (stereo not given)	-6.9	< -5
COc1ccc(-c2nn(Cc3ccccc3)c(=O)c3ccccc23)cc1OC	-6.5	–
O=c1c2cccnc2c(-c2cccc([N+](=O)[O-])c2)nn1Cc1ccncc1 [PYRIDOPYRIDAZINONE]	-8.3	–
COc1ccc(-c2nn(-c3ccccc3)c(=O)c3ccccc23)cc1OC	-5.8	–
COc1ccc(C2=NNC(=O)CC2C)cc1OC (stereo not given)	-6.5	-6.6
COc1ccc(C2=NN(c3ccccc3)C(=O)[C@@H]3CC=CC[C@@H]23)cc1OC	-6.1	–
COc1ccc(-c2nn(Cc3ccccc3)c(=O)c3c2CCCC3)cc1OC	-5.8	–
COc1ccc(-c2nnc(O)c3ccccc23)cc1OC	-5.8	–
COc1ccc(C2=NNC(=O)C(C)C2C)cc1OC (stereo in doubt; 3e)	-6.2	-5.4
COc1ccc(C2=NNC(=O)[C@@H]3CC=CC[C@H]23)cc1OC (relative stereo)	-7	–
COc1cc(-c2ccc(=O)[nH]n2)ccc1OC(F)F [ZARDAVERINE]	–	-6.2
COc1ccc(C2=NN(Cc3ccccc3)C(=O)[C@@H]3CC=CC[C@H]23)cc1OC	-8.4	–
COc1ccc(C2=NNC(=O)[C@@H]3CCCC[C@H]23)cc1OC (relative stereo)	-6.4	–
COc1ccc(C2=NN(c3ccccc3)C(=O)CC2C)cc1OC (stereo not given)	-6.8	< -5
COc1ccc(C2=NN(c3ccccc3)C(=O)CC2)cc1OC	-6.4	< -5
COc1ccc(C2=NN(c3ccccc3)C(=O)C(C)C2C)cc1OC (stereo not given)	-7.3	< -5
COc1ccc(C2=NN(Cc3ccccc3)C(=O)[C@@H]3CCCC[C@H]23)cc1OC	-8.1	–
COc1ccc(C2=NN(c3ccccc3)C(=O)[C@@H]3CCCC[C@@H]23)cc1OC	-5.1	–
COc1ccc(C2=NNC(=O)[C@@H]3CCCC[C@@H]23)cc1OC	-5.3	–
COc1ccc(-c2nn(-c3ccccc3)c(=O)c3c2CCCC3)cc1OC	-5.3	–
COc1ccc(C2=NNC(=O)C(C)C2C)cc1OC (stereo in doubt; 3d)	-6.7	< -5
